PvdQ acylase: P. aeruginosa PvdQ acylase inhibitors, primary screen, biochemical, fluorescence, plate reader and imaging, single point | PvdQ acylase [Pseudomonas aeruginosa LESB58] | purified PvdQ acylase | inhibition, % at 10 µM | actives 0.063% (n = 340,000); in the data active means inhibition above about 30%, passing the limit was not always enough;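 further: 0% = vehicle neutral wells and 100% = reference inhibitor wells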
miR122 inh: miR-122 Renilla sensor signal increase in Huh7, primary screen, miR-122 inhibitor project, cell-based, single point, plate reader; Huh7 miR-122 Renilla luciferase sensor, 48 h; neutral wells = 0, positive control = 100; activation (reporter increase), % at 12.5 µM; actives 0.3% (n = 340,000); AID 602342, 2012;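 active means mean replicate activation score at least 90 and every replicate individually at or above 90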;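 further: higher luciferase means less miR-122 activity so hits act as miR-122 inhibitors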
ERp5 inh: inhibitors of ERp5-driven insulin aggregation, primary screen, biochemical, turbidity, absorbance 650 nm, single point. inhibition, % at 9.99 µM. AID 651711, 2012. actives 0.05% (n = 350,000). Protein disulfide-isomerase A6 (Homo sapiens), Q15084. 90 min;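 active means mean replicate inhibition above about 25%, with every replicate also reaching it, limit read from the data, passing the limit was not always enough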
Cneo AK release: Cryptococcus neoformans cell lysis inducers, primary screen, AK release luminescence, single concentration | C. neoformans lysis, adenylate kinase release luminescence, 4 h; normalised: neutral wells 0, clomiphene wells 100 | lysis activity, % at 15 µM | actives 0.2% (n = 360,000) | AID 651654, 2012;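 active means mean lysis activity across replicates of at least 80%, whatever share of replicates individually reach that level; inactive means mean lysis activity below 80%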
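Test system: log-phase Cryptococcus neoformans yeast cells. Input: 5 × 10^6 yeast cells/mL. Medium: fresh YPD growth medium. Doses: single dose. Incubation: static 4 h at 37 °C with compound, 1 h detection. Measured by: luminescent adenylate kinase detection reagent. Read-out: signal increase indicating cell lysis. Benchmarks: Clomiphene.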
PglD inh: C. jejuni PglD acetyltransferase inhibitors, primary screen, biochemical, DTNB colorimetric, single point; purified PglD enzyme, DTNB colorimetric CoA detection; inhibition, % at 12.5 µM; actives 0.098% (n = 360,000); AID 602405, 2012; in the data active means inhibition above about 16%, passing the limit was not always enough
PDI turbidity: inhibitors of human PDI, primary screen, biochemical, turbidity, single point, plate reader; PDI insulin aggregation turbidity, A650, 90 min; inhibition, % at 10 µM; actives 0.052% (n = 350,000); AID 588391, 2011;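 active means mean inhibition across replicates of 30% or more, whatever share of single replicates reach that level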
Target sequence (P07237 whole entry, looked up): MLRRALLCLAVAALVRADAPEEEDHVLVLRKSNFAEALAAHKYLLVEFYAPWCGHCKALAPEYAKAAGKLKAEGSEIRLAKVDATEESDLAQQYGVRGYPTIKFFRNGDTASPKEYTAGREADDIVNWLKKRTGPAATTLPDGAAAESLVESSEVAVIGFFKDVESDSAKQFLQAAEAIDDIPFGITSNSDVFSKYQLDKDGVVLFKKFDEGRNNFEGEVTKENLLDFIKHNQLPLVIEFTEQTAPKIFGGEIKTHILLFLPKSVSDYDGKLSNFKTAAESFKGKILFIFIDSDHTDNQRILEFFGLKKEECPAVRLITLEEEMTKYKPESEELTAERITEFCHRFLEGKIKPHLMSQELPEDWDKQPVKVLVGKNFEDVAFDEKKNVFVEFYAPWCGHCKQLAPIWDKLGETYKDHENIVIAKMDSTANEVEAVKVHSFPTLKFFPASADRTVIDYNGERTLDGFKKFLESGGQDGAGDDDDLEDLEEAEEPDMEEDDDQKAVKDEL
Starred values were filed as active, the others as inactive; / = no result shown; [ ] = remark or other dose. Most compounds without a hit are left out; they make up all but 0.58% or so of the library.

SMILES	PvdQ acylase	miR122 inh	ERp5 inh	Cneo AK release	PglD inh	PDI turbidity
COc1ccc(NS(=O)(=O)c2cccs2)cn1	-3.4	-0.8	3.5	2.6	/	3.1
COc1ccc(-c2cnc3c(c2)C(=O)N([C@H](C)CO)C[C@@H](C)[C@@H](CN(C)C(=O)C2CCCCC2)O3)cc1	/	-24.6[16.7 µM]	-0.4	13.7	0.2	/
CCN(CC)c1ccc(NC(=O)COc2ccccc2C#N)cc1S(=O)(=O)Nc1ccccc1OC	-4.1	287.5*	2.0	2.6	5.2	9.4
Cc1ccc(S(=O)(=O)N(C)C[C@@H]2OCCCC[C@@H](C)Oc3ccc(NS(=O)(=O)c4cn(C)cn4)cc3C(=O)N([C@H](C)CO)C[C@@H]2C)cc1	/	-7.0[16.7 µM]	-0.1	-1.2	-1.8	/
O=C(O)CCC(=O)Nc1ccccc1C(=O)NCCc1ccccc1	9.4	/	-2.1	/	/	4.6
Cc1cccc(NS(=O)(=O)c2cccc(C(=O)N3CCCCCC3)c2)c1	-7.6	72.1	-4.8	-2.5	-3.7	0.5
CC(=O)N(C)C[C@H]1[C@H](c2ccc(-c3cccnc3)cc2)[C@@H](CO)N1C(=O)C1CC1	/	125.0*[16.7 µM]	-2.4	63.7	4.1	/
COCC(=O)Nc1ccc2c(c1)C(=O)N(C)C[C@@H](OC)[C@H](C)CN(Cc1ccccc1)[C@@H](C)CO2	/	35.2[16.7 µM]	-11.9	112.0*	3.8	/
O=S(=O)(NCCc1ccc(F)cc1)c1cc(C(F)(F)F)ccc1Br	-15.3	126.9*	2.2	0.1	-4.2	1.3
C[C@@H]1CN([C@@H](C)CO)S(=O)(=O)c2ccc(C3=CCCCC3)cc2O[C@@H]1CN(C)C(=O)Cc1ccccc1	/	12.0[16.7 µM]	-5.7	2.0	-3.7	/
Cc1cc(C)c(C)c(S(=O)(=O)Nc2ccc(C(N)=O)cc2)c1C	-11.2	/	6.1	/	/	-0.5
C[C@H](CO)N1C[C@H](C)[C@H](CN(C)Cc2ccc(C(F)(F)F)cc2)Oc2c(NC(=O)C3CC3)cccc2C1=O	/	13.1[16.7 µM]	18.5	-1.4	4.2	/
COCC#Cc1ccc2c(c1)O[C@@H](CN(C)Cc1ccc3c(c1)OCO3)[C@H](C)CN([C@@H](C)CO)S2(=O)=O	/	-1.4[16.7 µM]	3.8	-5.1	-2.1	/
C[C@@H]1CN([C@@H](C)CO)C(=O)c2cc(NC(=O)CCN3CCOCC3)ccc2O[C@@H]1CN(C)Cc1ccc(C(=O)O)cc1	/	10.1[16.7 µM]	0.7	95.2*	-1.5	/
CNC(=O)C[C@H]1CC[C@H]2[C@@H](COc3ccc(NC(=O)Nc4ccccc4)cc3C(=O)N2C)O1	/	32.7[16.7 µM]	-0.2	110.2*	1.4	/
C[C@@H]1CN([C@@H](C)CO)C(=O)c2cccc(NC(=O)c3ccncc3)c2O[C@@H]1CN(C)C	/	112.0*[16.7 µM]	0.1	56.2	7.4	/
CCCN(C)C[C@@H]1OCCCC[C@@H](C)Oc2ccc(NS(=O)(=O)c3ccc(Cl)cc3)cc2C(=O)N([C@@H](C)CO)C[C@@H]1C	/	-0.9[16.7 µM]	-3.0	5.1	-0.2	/
CCCNC(=O)C[C@H]1CC[C@H]2[C@H](COc3ccc(NC(=O)Cc4cccs4)cc3C(=O)N2C)O1	/	166.7*[16.7 µM]	/	-1.5	0.9	/
C[C@@H]1CN([C@@H](C)CO)C(=O)c2cc(NC(=O)C3CCCCC3)ccc2O[C@@H]1CN(C)S(C)(=O)=O	/	4.4[16.7 µM]	0.1	0.1	1.6	/
Cc1cc(C)cc(NS(=O)(=O)c2ccc(-c3cnc(C4CC4)o3)cc2)c1	-7.6	375.1*	1.8	1.0	-0.7	0.7
COc1ccc(S(=O)(=O)Nc2ccc(-c3ccc4nnc(C)n4n3)cc2)c(OC)c1	2.0	92.4*	1.6	-0.8	-3.6	15.5
C[C@H]1CCCCO[C@@H](CN(C)Cc2ccc(C(=O)O)cc2)[C@@H](C)CN([C@@H](C)CO)C(=O)c2cc(NC(=O)Nc3ccccc3)ccc2O1	/	1.7[16.7 µM]	0.1	-2.1	2.0	/

Screening data: PubChem BioAssay, Broad Institute
